{"source": "ChEMBL document CHEMBL1136250", "about": "“N1-benzenesulfonylgramine and N1-benzenesulfonylskatole: novel 5-HT6 receptor ligand templates” (Bioorg Med Chem Lett, 2003)"}
{"target": "5-hydroxytryptamine receptor 6 (Homo sapiens, UniProt P50406)", "sequence (P50406 whole entry)": "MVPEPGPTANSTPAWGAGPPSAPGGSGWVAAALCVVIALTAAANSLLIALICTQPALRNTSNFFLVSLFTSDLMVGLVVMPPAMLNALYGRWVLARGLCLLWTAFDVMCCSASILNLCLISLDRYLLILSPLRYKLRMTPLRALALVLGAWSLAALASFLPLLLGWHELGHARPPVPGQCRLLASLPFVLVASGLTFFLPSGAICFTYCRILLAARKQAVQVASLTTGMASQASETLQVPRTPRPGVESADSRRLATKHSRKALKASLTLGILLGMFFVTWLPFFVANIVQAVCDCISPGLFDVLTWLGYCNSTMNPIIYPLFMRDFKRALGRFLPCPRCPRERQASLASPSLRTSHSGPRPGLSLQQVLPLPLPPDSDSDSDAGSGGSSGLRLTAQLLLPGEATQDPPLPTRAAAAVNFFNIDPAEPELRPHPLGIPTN", "test": "Binding affinity towards human 5-hydroxytryptamine 6 receptor", "conditions": "not given", "in_short": "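Competition binding with [3H]LSD (1 nM final), 90 min at room temperature in 50 mM Tris–Cl, 10 mM MgCl2, 0.1 mM EDTA, pH 7.40; clozapine defines non-specific binding. Test agent 1–10,000 nM; Ki by LIGAND fitting, triplicate determinations.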", "units": {"Ki": "nM"}}
{"smiles": "COc1ccc2c(c1)c(CCN(C)C)cn2S(=O)(=O)c1ccc(NC(C)=O)cc1", "Ki": 34}
{"smiles": "CNCCc1cn(S(=O)(=O)c2ccccc2)c2ccc(OC)cc12", "Ki": 23}
{"smiles": "CN(C)CCc1cn(S(=O)(=O)c2ccccc2)c2ccc(O)cc12", "Ki": 28}
{"smiles": "CCN(CC)CCc1cn(S(=O)(=O)c2ccc(NC(C)=O)cc2)c2ccc(OC)cc12", "Ki": 230}
{"smiles": "CCN(CC)CCc1cn(S(=O)(=O)c2ccc(N)cc2)c2ccccc12", "Ki": 0.6}
{"smiles": "CC(=O)Nc1ccc(S(=O)(=O)n2cc(CCN(C)C)c3ccccc32)cc1", "Ki": 27}
{"smiles": "CCN(CC)CCc1cn(S(=O)(=O)c2ccc(NC(C)=O)cc2)c2ccccc12", "Ki": 90}
{"smiles": "CCN(CC)CCc1cn(S(=O)(=O)c2ccccc2)c2ccc(OC)cc12", "Ki": 6.2}
{"smiles": "COc1ccc2c(c1)c(CCN(C)Cc1ccccc1)cn2S(=O)(=O)c1ccc(N)cc1", "Ki": 3}
{"smiles": "CCN(CC)CCc1cn(S(=O)(=O)c2ccc(N)cc2)c2ccc(OC)cc12", "Ki": 0.6}
{"smiles": "COc1ccc2c(c1)c(CCN(C)Cc1ccccc1)cn2S(=O)(=O)c1ccccc1", "Ki": 43}
{"test_system": "not listed separately", "test": "pA2 value was determined", "conditions": "not given"}
{"smiles": "Cc1cn(S(=O)(=O)c2ccc(N)cc2)c2ccccc12", "pA2": 7}
{"test_system": "HEK293", "test": "Inhibition of 5-HT stimulated cAMP production in HEK-5-HT6 cells", "format": "functional, cell-based", "conditions": "Homo sapiens", "in_short": "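HEK cells expressing 5-HT6 receptors; the compound was tested alone for agonist-induced cAMP production, and against 5-HT-stimulated cAMP production. IC50 was calculated for inhibition of the 5-HT-stimulated cAMP response.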", "units": {"IC50": "nM"}}
{"smiles": "CN(C)Cc1cn(S(=O)(=O)c2ccccc2)c2ccccc12", "IC50": 880}
{"smiles": "Cc1cn(S(=O)(=O)c2ccc(N)cc2)c2ccccc12", "IC50": 320}
